# Screening data (PubChem BioAssay)
# IDH1 mut inh: inhibitors of human IDH1 R132H; O75874; IDH1 R132H reductase, diaphorase/resazurin fluorescence, 60 min; inhibition, % at 10 µM; 0.18% of 70,000 active; AID 624101; in the data active = inhibition above about 34%; inconclusive = no clear call, values can overlap the other calls; inactive = below about 11%;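 note: 0% = DMSO and 100% = no enzyme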
# KDM4C inh: inhibitors of human demethylase GASC-1 KDM4C; 0.15% of 96,000 active; inhibition, % at 12.5 µM; AID 720574; Q9H3R0; GST-KDM4C 2-372, H3K9me3 peptide, LANCE TR-FRET;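 active = mean replicate inhibition above about 25%, with at least 55% of replicates also reaching it, limit read from the data, passing the limit was not always enough; inconclusive = only one of those two conditions met; inactive = neither condition met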
# Target sequence (Q9H3R0 2-372 limits assumed): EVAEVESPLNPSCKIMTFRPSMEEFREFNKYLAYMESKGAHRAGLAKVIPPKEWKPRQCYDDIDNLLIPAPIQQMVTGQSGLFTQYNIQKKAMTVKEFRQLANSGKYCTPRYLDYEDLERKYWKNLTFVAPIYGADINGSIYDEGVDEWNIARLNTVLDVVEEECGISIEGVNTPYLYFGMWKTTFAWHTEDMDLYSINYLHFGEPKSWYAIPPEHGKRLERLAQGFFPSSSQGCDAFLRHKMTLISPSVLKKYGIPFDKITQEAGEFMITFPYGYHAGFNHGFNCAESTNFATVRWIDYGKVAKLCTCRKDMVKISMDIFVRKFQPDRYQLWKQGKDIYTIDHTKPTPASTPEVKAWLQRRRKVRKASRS
#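 System – N-terminal GST-fused human GASC-1 (KDM4C) fragment, residues 2-372 · Input – enzyme final amount 10 nM · Technique – LANCE TR-FRET, Eu antibody, ULight-streptavidin, EDTA, ex 340 nm, em 618/671 nm · Medium – HEPES buffer, pH 7.5, plus ascorbate · Incubation – enzyme reaction 30 min, then detection 60 min, both room temperature · Reagent – H3K9me3 peptide with Fe(II)/2OG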
# T cruzi growth-1: blocks T. cruzi growth in NIH3T3 culture; T. cruzi beta-gal in NIH3T3, GalScreen luminescence, 90 h; inhibition, % at 8.34 µM; 5.9% of 77,000 active;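 active = mean inhibition above about 93%, with at least 55% of replicates each passing it, limit read from the data, passing the limit was not always enough; inconclusive = only one of those two conditions holds; inactive = neither condition holds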
# Pf Dd2 growth: P. falciparum Dd2 growth inhibition | SYBR Green, 72 h; active compounds read low | activity change, % at 10 µM | 2.3% of 94,000 active; in the data active = activity change below about -80%; inconclusive = no clear call, values can overlap the other calls
# T cruzi growth-2: blocks T. cruzi growth in NIH3T3 host cells | T. cruzi beta-gal in NIH3T3, GalScreen luminescence, 90 h | shares compounds with T cruzi growth-1 | inhibition, % at 8.35 µM | 72% of 5,600 active;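 active = mean replicate inhibition above about 95% and at least 55% of replicates individually reaching it, limit read from the data; inconclusive = only one of the two criteria is met; inactive = neither criterion is met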
# T cruzi growth-3: inhibitors of T. cruzi proliferation. shares compounds with T cruzi growth-1. T. cruzi beta-gal in NIH3T3, GalScreen luminescence, 90 h. inhibition, % at 2.09 µM. 21% of 5,600 active;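 active = mean inhibition above about 95%, with at least 55% of replicates also reaching it, limit read from the data; inconclusive = meets just one of the two conditions; inactive = meets neither condition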;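 note: plate controls were neutral control median for no effect and positive control median for full effect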
# NIH3T3 tox: kills mouse NIH/3T3 fibroblasts; shares compounds with T cruzi growth-1; 14% of 5,600 active; cytotoxicity (signal decrease), % at 8.35 µM; NIH/3T3 viability, CellTiter-Glo ATP luminescence, 90 h;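 active = mean signal decrease across replicates above about 35% based on untreated-well scatter, with enough replicates individually passing, limit read from the data; inconclusive = no rule stated though some were filed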;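 note: 0% = median of neutral control wells and 100% = median of positive control wells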
# 3T3 cytotox 2: cytotoxicity in mouse NIH/3T3 fibroblasts | shares compounds with T cruzi growth-1 | NIH/3T3 viability, CellTiter-Glo ATP luminescence, 90 h | inhibition, % at 24.9 µM | 56% of 5,600 active;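 active = mean loss of cell viability signal at or above a set limit, and enough replicates individually reaching it; inconclusive = meets only the mean limit or only the replicate share; inactive = meets neither condition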;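 note: 0% = median of neutral control wells and 100% = median of positive control wells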
# * marks the source's active call; other numbers are inactive results; ? = inconclusive; . = no result shown; ! = not active in a repeat. In the library only some 5.8% were active in any assay of this set; here they are far more common.
SMILES,IDH1 mut inh,KDM4C inh,T cruzi growth-1,Pf Dd2 growth,T cruzi growth-2,T cruzi growth-3,NIH3T3 tox,3T3 cytotox 2
Cn1nnnc1SCC(=O)Nc1ncccn1,0.0,.,.,.,.,.,.,.
O=C(c1ccccn1)N1CC[C@@H]2[C@@H](CO)Nc3ccc(-c4ccc(F)cc4)cc3[C@@H]21,.,-0.3,111.6*,20.5,105.3*,79.6,7.0,16.0
C[C@@H]1CCCCO[C@@H](CN(C)S(=O)(=O)c2ccccc2)[C@H](C)CN([C@H](C)CO)C(=O)c2cc(NC(=O)Nc3ccccc3)ccc2O1,-0.9,0.0,54.8,-78.4,.,.,.,.
Cc1ccc(S(=O)(=O)Nc2ccc3c(c2)C(=O)N([C@H](C)CO)C[C@@H](C)[C@H](CN(C)CC2CCCCC2)OCCCC[C@@H](C)O3)cc1,.,-0.9,?,-63.4,101.7*,84.5,27.2,103.7*
N#Cc1ccc(-c2ccc3c(c2)[C@H]2[C@H](CCN2C(=O)C2CCC2)[C@@H](CO)N3)cc1,.,-2.2,.,-54.5,.,.,.,.
C[C@H]1CN([C@@H](C)CO)S(=O)(=O)c2ccc(-c3ccncc3)cc2O[C@H]1CN(C)C(=O)c1cccc(F)c1,1.2,6.6,105.5*,-43.7,102.0*!,75.7,4.9,18.9
C[C@H]1CN([C@@H](C)CO)S(=O)(=O)c2ccc(C#Cc3cccc(F)c3)cc2O[C@H]1CN(C)S(=O)(=O)c1ccccc1F,0.0,0.2,111.3*,-9.7,106.1*,72.1,22.1,?
CCn1c(SCC(=O)Nc2cc(C(F)(F)F)ccc2Cl)nnc1-c1ccccc1F,0.1,.,.,.,.,.,.,.
COc1ccc(S(=O)(=O)Nc2ccc3c(c2)C(=O)N([C@H](C)CO)C[C@H](C)[C@@H](CN(C)C(=O)Nc2ccc(C(F)(F)F)cc2)OCCCC[C@@H](C)O3)cc1,1.6,0.5,107.8*,-65.6,99.2*,30.5,-7.8,4.4
O=C(CSc1nnnn1-c1ccccc1)Nc1cccc(I)c1,0.4,.,.,.,.,.,.,.
C[C@H]1CN([C@@H](C)CO)C(=O)c2cccc(NC(=O)Nc3ccc(C(F)(F)F)cc3)c2O[C@H]1CN(C)Cc1ccc(Cl)c(Cl)c1,.,-1.8,?,-32.4,98.3*,105.3*,12.5,103.4*
N#Cc1cc2c(nc1SCC(=O)Nc1cccc(F)c1)CCCC2,0.5,.,.,.,.,.,.,.
C[C@H]1CN([C@@H](C)CO)C(=O)Cc2cc(NC(=O)c3ccncc3)ccc2O[C@H]1CN(C)Cc1ccc(Oc2ccccc2)cc1,0.0,-2.4,97.0*,13.1,97.5*,47.9,33.3,104.3*
CCCC#Cc1ccc2c(c1)O[C@H](CN(C)Cc1ccc3c(c1)OCO3)[C@@H](C)CN([C@H](C)CO)S2(=O)=O,-0.1,-1.1,100.7*,.,98.1*,92.0,25.6,106.0*
C[C@@H]1CN([C@H](C)CO)S(=O)(=O)c2ccc(C#CCN(C)C)cc2O[C@H]1CN(C)Cc1ccc(F)cc1,-3.8,15.5,115.5*,-69.8,?,91.0,56.9*,107.4*
COC(=O)c1cc(OC)c(OC)cc1NC(=O)COc1ccc(OC)cc1,0.3,.,.,.,.,.,.,.
OC[C@H]1[C@H](c2ccc(C#Cc3ccccc3F)cc2)[C@@H]2CN(Cc3cncnc3)CCCCN12,.,1.2,113.5*,-52.0,99.1*,62.2,?,105.5*
COc1cccc(NC(=O)N(C)C[C@@H]2Oc3ncc(C#Cc4ccc(F)cc4)cc3C(=O)N([C@@H](C)CO)C[C@H]2C)c1,.,-2.3,112.7*,-39.5,111.9*,111.0*,31.4,13.6
